Measured values: ChEMBL document CHEMBL4808161, “Structure-Activity Relationship Study of Amidobenzimidazole Analogues Leading to Potent and Systemically Administrable Stimulator of Interferon Gene (STING) Agonists” (J Med Chem, 2021)
Activity calls are given as the source filed them. No cut-off for these calls is given here.

Tests used:
[1] = molecular target: T1, Stimulator of interferon genes protein (Homo sapiens, UniProt Q86WV6); test: Binding affinity to 6His-tagged human STING measured after 3 hrs by HTRF assay
[2] = Observed clearance in rat at 1 mg/kg, iv; type: ADME, organism-based; conditions: in vivo
[3] = Toxicity in orthotopic BALB/c mouse co-inoculated with mouse 4T1 […] cells assessed as weight loss at 10 mg/kg, iv administered on day 1,4 and 7 post inoculation; type: organism-based; conditions: in vivo, 168 h, time 7 day
Method in brief: (§1)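 BALB/c mice received 5 × 10⁵ 4T1 cells into the breast fat pad (orthotopic), with n = 5. Dosing began when tumours reached about 50−100 mm³: 10 mg/kg iv on days 1, 4 and 7, against a vehicle group. Body weight and tumour volume were recorded twice weekly, with tolerance and survival followed after each injection.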

[4] = Observed AUCinfinity in rat at 1 mg/kg, iv; type: ADME, organism-based; design: time infinity, route intravenous, dose 1 mg/kg; conditions: in vivo
[5] = Observed volume of distribution at steady state in rat at 1 mg/kg, iv; type: ADME, organism-based; conditions: in vivo, read-out: Vdss
[6] = molecular target: T2, Stimulator of interferon genes protein (Mus musculus, UniProt Q3TBT3); test: Activation of mouse STING expressed in RAW-Lucia ISG cells incubated for 24 hrs by secreted luciferase reporter gene assay
T2 sequence (Q3TBT3 whole entry): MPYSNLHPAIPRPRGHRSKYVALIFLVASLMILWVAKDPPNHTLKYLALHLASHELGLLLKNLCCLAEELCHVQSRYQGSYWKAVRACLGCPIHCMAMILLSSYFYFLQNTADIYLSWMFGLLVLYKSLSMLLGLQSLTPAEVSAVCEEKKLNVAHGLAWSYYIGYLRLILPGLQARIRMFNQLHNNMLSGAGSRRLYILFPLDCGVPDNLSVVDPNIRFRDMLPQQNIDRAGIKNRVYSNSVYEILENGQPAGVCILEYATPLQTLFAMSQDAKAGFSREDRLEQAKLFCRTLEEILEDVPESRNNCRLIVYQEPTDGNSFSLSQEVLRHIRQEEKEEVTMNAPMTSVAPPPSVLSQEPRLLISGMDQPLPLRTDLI

[7] = Half life in rat at 1 mg/kg, iv; type: ADME, organism-based; conditions: in vivo
[8] = AUClast in rat at 1 mg/kg, iv; type: ADME, organism-based; design: time 0 - last, route intravenous, dose 1 mg/kg; conditions: in vivo
[9] = Observed MRT infinity in rat at 1 mg/kg, iv; type: ADME, organism-based; conditions: in vivo
[10] = molecular target: T1, Stimulator of interferon genes protein; test: Activation of human STING expressed in THP1-Dual cells incubated for 24 hrs by secreted luciferase reporter gene assay
[11] = Toxicity in orthotopic BALB/c mouse co-inoculated with mouse 4T1 […] cells assessed as drug tolerance at 10 mg/kg, iv administered on day 1,4 and 7 post inoculation; type: organism-based; conditions: in vivo, 168 h, time 7 day; method in brief: as §1
[12] = molecular target: Stimulator of interferon genes protein (Homo sapiens, UniProt Q86WV6, G230A/R293Q/R71H); test: Agonist activity at human STING HAQ expressed in baculovirus infected Sf21 insect cells
[13] = molecular target: T1, Stimulator of interferon genes protein; test: Agonist activity at wild type human STING expressed in baculovirus infected Sf21 insect cells
[14] = tested on: CT26; test: Antitumor activity against mouse CT26 cells inoculated in BALB/c mouse assessed as inhibition of tumor growth IT(Intratumoral) administered on day 1,4 and 7 post inoculation; conditions: time 7.0 day

T1 sequence (Q86WV6 whole entry): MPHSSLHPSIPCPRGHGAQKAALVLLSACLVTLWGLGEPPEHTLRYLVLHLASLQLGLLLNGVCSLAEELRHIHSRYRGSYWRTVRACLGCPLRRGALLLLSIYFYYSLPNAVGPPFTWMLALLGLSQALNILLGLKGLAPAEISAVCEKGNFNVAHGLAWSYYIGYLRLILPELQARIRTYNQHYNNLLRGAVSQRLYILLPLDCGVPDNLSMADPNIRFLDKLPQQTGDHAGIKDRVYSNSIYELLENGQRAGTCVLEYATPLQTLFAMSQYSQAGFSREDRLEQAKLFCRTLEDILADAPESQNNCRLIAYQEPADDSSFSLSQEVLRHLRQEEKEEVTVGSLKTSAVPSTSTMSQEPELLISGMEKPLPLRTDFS
Sequence of Stimulator of interferon genes protein (Homo sapiens, UniProt Q86WV6, G230A/R293Q/R71H) (Q86WV6 whole entry R71H/G230A/R293Q): as the sequence (Q86WV6 whole entry) above, with R71H, G230A, R293Q counted along it

CCn1nc(C)cc1C(=O)/N=c1\[nH]c2cc(-c3ncn[nH]3)cc(OC)c2n1C/C=C/Cn1/c(=N/C(=O)c2cc(C)nn2CC)[nH]c2cc(C(N)=O)cc(OCCCN3CCOCC3)c21
EC50 [1]: 6.2 nM
clearance [2]: 23.9 mL/min/kg
Activity [3]: Toxic
AUC(0-inf) [4]: 705 ng·h/mL
Vd [5]: 0.722 L/kg
EC50 [6]: 39.5 µM
half-life [7]: 41.8 min
AUC(0-t) [8]: 678 ng·h/mL
MRT inf [9]: 30.2 min
EC50 [10]: 240 nM
Activity [11]: Non-Toxic

COc1cc2cc(C(=O)CCC(=O)O)sc2cc1OC
EC50 [12]: 8.3 µM
EC50 [13]: 24 µM

Cc1ccc2c(=O)c3cccc(CC(=O)O)c3oc2c1C
inhibition [14]: Active
